Compound activity from PubChem BioAssay.
DENV2 CPE rescue: inhibitors of DENV2 cytopathic effect | DENV2-infected cells, cytopathic effect rescue, plate reader | CPE inhibition, % at 9.99 µM | actives 1.7% (n = 350,000); in the data active = CPE inhibition above about 20%, passing the limit was not always enough; tested in BHK-21 cells;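 also: 0% = median of neutral control wells and 100% = median of positive control wells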
CFTR F508del cor: correctors of CFTR F508del function in bronchial epithelial cells; CFBE cells, YFP halide quenching; stimulated with forskolin plus potentiator P3; % fluorescence drop versus neutral controls; activity (quench increase), % at 7.58 µM; actives 0.36% (n = 350,000);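 active = mean added fluorescence quench of at least 8% versus neutral control, with both replicates also reaching 8%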;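 also: cells transiently co-express mutant CFTR-F508del with the halide-sensitive YFP; corrector assay measuring rescue of mutant channel to the surface after 24 h compound exposure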
FN deposit inh: fibronectin deposition inhibition; AID 743247; inhibition, % at 12.6 µM; AH1F fibroblasts, Alexa488-fibronectin deposition fluorescence, overnight; actives 0.086% (n = 350,000);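 active = mean inhibition across replicates of 30% or more, regardless of how many single replicates reach that level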;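 also: positive control wells lacked labelled fibronectin entirely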
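Assay system: AH1F fibroblasts assembling fluorescent fibronectin matrix; Amount: 10000 AH1F cells per well; Buffer or medium: DMEM, 2% serum; Probe or stimulus: Alexa488-fibronectin, 24 nM final in well; Doses: single compound dose, delivered by pin transfer; Incubation: 1 h adhesion, overnight exposure; Measured by: fluorescence 485/525 nm; Read-out: fibronectin deposition inhibition.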
PGC1a acetyl inh: modulators of PGC1a acetylation; U2OS PGC1a acetylation, AlphaScreen anti-acetyl-lysine; with virally co-expressed GCN5 acetyltransferase; inhibition, % at 15.6 µM; actives 0.17% (n = 350,000);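 active = every replicate shows inhibition of at least 40%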;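 also: 0% = neutral control wells and 100% = positive control wells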
XiGFP reactiv: activators of X-chromosome reactivation in mouse fibroblasts; XiGFP mouse fibroblasts, % GFP-positive cells imaging, 3 d; cells co-treated with 5-aza-dC sensitizer; scaled so ellipticine positive control = 100%; activation, % at 7.58 µM; actives 0.055% (n = 360,000); AID 743238;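 active = mean normalized replicate activation at least 10% and every replicate at or above 10%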;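 also: 0% = median of on-plate neutral control wells and 100% = ellipticine 6 µM median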
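Assay system: SV40-immortalized XiGFP fibroblast cells, line 68-5-11; buffer or medium: DMEM plus 5-aza-dC sensitizer; compound: one concentration, pinned; timing: compounds 3 days, fix/stain 15 min at room temperature; benchmarks: positive control ellipticine, 6 µM final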
Cneo AK release: Cryptococcus neoformans lysis via adenylate kinase release | AID 651654 | lysis activity, % at 15 µM | actives 0.2% (n = 360,000) | C. neoformans lysis, adenylate kinase release luminescence, 4 h; normalised: neutral wells 0, clomiphene wells 100;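 active = mean lysis activity across replicates of at least 80%, whatever share of replicates individually reach that level; inactive = mean lysis activity below 80%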
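Signal: Adenylate kinase release luminescence | Assay system: Log-phase Cryptococcus neoformans yeast cells | Input: Cells at 5 × 10^6 per mL | Buffer or medium: Fresh YPD growth medium | Compound: Single dose | Schedule: Static 4 h at 37 °C with compound, 1 h detection | Controls: Clomiphene | Read-out: Luminescence rise reflecting yeast cell lysis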
* = called active by the depositor; · = not tested or not shown; ! = repeats disagree. A selection: hits, their analogues and other compounds. The true share with any hit is near 1.9%.

SMILES	DENV2 CPE rescue	CFTR F508del cor	FN deposit inh	PGC1a acetyl inh	XiGFP reactiv	Cneo AK release
O=C(NC[C@@H]1[C@@H](c2ccccc2)[C@@H](CO)N1CC1CCCC1)c1cccnc1	39*	2	·	2	0	0
O=C(NCc1ccc2c(c1)OCO2)c1nc(S(=O)(=O)Cc2ccccc2F)ncc1Cl	3	1	33*	·	1	0
CN1C(=O)c2cc(NC(=O)Nc3ccccc3F)ccc2OC[C@H]2O[C@@H](CC(=O)O)CC[C@@H]21	0	-3	-29	0	0	-1
C[C@H](CO)N1C[C@H](C)[C@@H](CN(C)C)Oc2ccc(NS(=O)(=O)c3ccccc3)cc2CC1=O	-3	-1	·	1	0	3
COc1ccc(CN(C)C[C@H]2Oc3ccc(NC(=O)Nc4ccc5c(c4)OCO5)cc3C(=O)N([C@@H](C)CO)C[C@H]2C)cc1	0	0	·	-5	0	15
C=CCC[C@@H](Cc1ccc(F)cc1)C(=O)OCCNC(=O)[C@@H](CC=C)CC(=O)N[C@H](CO)Cc1ccccc1	44*	1	0	-6	0	0
C[C@H]1CN([C@@H](C)CO)C(=O)c2cc(NC(=O)Nc3ccccc3)ccc2O[C@H]1CN(C)S(=O)(=O)c1ccc(Cl)cc1	-10	-2	·	0	0	-1
O=C(c1ccc(F)cc1)N1CC(=O)N2[C@H](C1)[C@H](c1ccc(-c3ccccc3F)cc1)[C@@H]2CO	26*	-1	·	-2	0	·
C[C@@H]1CN([C@@H](C)CO)C(=O)c2cc(N(C)C)ccc2O[C@H]1CN(C)C(=O)Nc1ccc(F)cc1	35*	0	·	-3	0	5
C/C=C/c1ccc([C@H]2[C@@H](CO)N(C(=O)C3CCC3)[C@@H]2CNC(=O)NC(C)C)cc1	80*	-5	·	·	0	·
COc1ccc(NC(=O)Nc2ccc3c(c2)CC(=O)N([C@H](C)CO)C[C@H](C)[C@@H](CN(C)S(=O)(=O)c2ccccc2)O3)cc1	-1	-1	-6	-8	0	·
O=C(CCc1nc2ccccc2c(=O)[nH]1)N1CCCc2ccccc21	53*	1	-3	5	0	·
CC(=O)Nc1ccc2c(c1)C(=O)N(C)[C@@H]1CC[C@@H](CC(=O)NCC3CC3)O[C@H]1CO2	-8	-2	-15	3	0	-2
COc1ccc([C@H]2C[C@H](n3cc(-c4ccc(F)cc4)nn3)[C@@H](O)CN2Cc2cccs2)cc1	4	-1	2	6	0	0
C[C@H](CO)N1C[C@H](C)[C@@H](CN(C)Cc2ccc(Oc3ccccc3)cc2)Oc2ncc(-c3cncnc3)cc2C1=O	·	0	·	-9	0	·
CC(C)OC(=O)N(C)C[C@@H]1OCc2cn(nn2)CCCC(=O)N([C@@H](C)CO)C[C@H]1C	36*!	5	3	9	0	0
CCOc1ccccc1C=C1SC(=S)NC1=O	35*	6	-4	0	0	1
C[C@H]1CN([C@@H](C)CO)C(=O)CCCn2nncc2CO[C@H]1CN(C)CC1CCCCC1	3	3	1	2	0	10
COc1ccc(S(=O)(=O)Nc2ccc3c(c2)CC(=O)N([C@@H](C)CO)C[C@H](C)[C@H](CN(C)C(=O)Nc2ccc4c(c2)OCO4)O3)cc1	-12	0	·	0	0	-2
C#CCOCCOCCOCCNc1nc(N2CCOCC2)nc(N2CCN(C(=O)[C@H](Cc3ccc(O)cc3)n3cc([C@@H](N)CC(C)C)nn3)CC2)n1	20*	-3	19	6	0	0
O=C(OCc1nnc(-c2ccccc2)o1)C1=COCCO1	·	·	·	61*	·	-1
O=C(Nc1ccc(F)cc1)C1CCCN(S(=O)(=O)c2ccc3[nH]c(=O)ccc3c2)C1 (stereo not drawn)	115*	2	-5	5	0	5
COc1ccc(S(=O)(=O)Nc2ccc3c(c2)CC(=O)N([C@H](C)CO)C[C@H](C)[C@@H](CN(C)C(=O)Nc2ccc4c(c2)OCO4)O3)cc1	26*	0	·	5	0	-1
O=C(CSc1nc2ccccc2c(=O)n1-c1ccccc1Cl)Nc1cccc(S(=O)(=O)N2CCOCC2)c1	63*	0	7	-10	0	-1
COc1ccc(S(=O)(=O)Nc2ccc3c(c2)C(=O)N([C@@H](C)CO)C[C@H](C)[C@H](CN(C)Cc2ccc4c(c2)OCO4)OCCCC[C@@H](C)O3)cc1	-6	3	-1	7	0	3
SMILES	DENV2 CPE rescue	CFTR F508del cor	FN deposit inh	PGC1a acetyl inh	XiGFP reactiv	Cneo AK release
COCC(=O)N1CC(=O)N2[C@H](CO)[C@H](c3ccc(C#Cc4cccc(OC)c4)cc3)[C@H]2C1	2	0	·	-15	0	·
O=[N+]([O-])c1ccc(S(=O)Cc2ccccc2)c([N+](=O)[O-])c1 (stereo not drawn)	0	-3	37*	·	0	·
COc1ccc(C2CC(c3cccc(Br)c3)=NN2c2ccc(S(N)(=O)=O)cc2)cc1 (stereo not drawn)	-15	10*	6	-1	0	0
COc1ccc(-c2sc3cc(OC)c(OC)cc3c2C#CC(C)(C)O)cc1	24*	3	12	-36	0	0
CN(C)C(=O)c1ccc(-c2ccc([C@@H]3[C@@H](CO)N(C(=O)C4CCC4)[C@H]3C#N)cc2)cc1	50*	-7	9	-5	0	-9
Cc1cc(C)c([C@@H]2C[C@H]3CN(C4CCCC4)C(=O)[C@]34CCCN24)c(-n2cccn2)c1	1	2	38*	1	0	2
C[C@H](CO)N1C[C@H](C)[C@@H](CN(C)Cc2ccc(Oc3ccccc3)cc2)Oc2c(NS(=O)(=O)c3cccs3)cccc2C1=O	4	-2	7	-1	0	0
C[C@H](CO)N1C[C@H](C)[C@H](CN(C)Cc2ccncc2)Oc2ccc(NS(C)(=O)=O)cc2CC1=O	-2	-1	·	0	0	0
CCC(=O)N1[C@@H]2c3cccc(=O)n3C[C@H]1[C@H](CO)[C@H]2C(=O)NC1Cc2ccccc2C1	18	-1	-1	-3	0	·
O=C(O)C1(C(=O)O)CCCC1	5	1	-1	6	0	-1
